Reference: PMC3495079 (Biochemistry, 2012)

Tests used:
[1] = target: ScDcpS (Saccharomyces cerevisiae, UniProt Q06151); assay: HPLC analysis of cap analog hydrolysis by recombinant DcpS; assay type: biochemical, S. cerevisiae; settings: condition (2): 20 °C, pH 7.6; 15 μM substrate; 0.2 μM DcpS; up to 24 h
Method in brief: (§1)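 His-tagged recombinant enzyme was expressed in E. coli and purified by Ni-NTA and gel filtration. Cap analog (15 μM) was preincubated 10 min, then DcpS was added at 0.02 or 0.2 μM. Buffers were Tris/MgAc/(NH4)2SO4 at 37 °C, or Tris/KCl/EDTA/DTT at 20 °C. Aliquots were taken at 5–60 min and 24 h and heat-stopped (97 °C, 2.5 min). Reverse-phase HPLC used a methanol/KH2PO4 gradient with A260 and fluorescence detection. Products were identified by retention time, and % substrate hydrolyzed was recorded.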

[2] = target: AsDcpS (Ascaris suum, UniProt D3K0N9); assay: HPLC analysis of cap analog hydrolysis by recombinant DcpS; assay type: biochemical, A. suum; settings: condition (2): 20 °C, pH 7.6, 15 μM substrate; for Hydrolysis by DcpS (HPLC, Figure 3): 0.02 μM DcpS
AsDcpS, sequence (D3K0N9 whole entry): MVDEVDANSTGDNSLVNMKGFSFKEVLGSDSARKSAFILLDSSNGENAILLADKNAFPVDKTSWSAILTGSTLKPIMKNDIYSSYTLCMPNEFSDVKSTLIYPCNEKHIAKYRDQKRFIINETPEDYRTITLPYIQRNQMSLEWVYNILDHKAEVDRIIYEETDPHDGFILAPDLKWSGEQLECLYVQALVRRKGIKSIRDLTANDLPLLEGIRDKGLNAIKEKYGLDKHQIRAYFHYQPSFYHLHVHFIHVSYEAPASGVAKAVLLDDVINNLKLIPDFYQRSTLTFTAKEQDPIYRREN

[3] = target: T1, CeDcpS (Caenorhabditis elegans, UniProt G5EFS4); assay: HPLC analysis of cap analog hydrolysis by recombinant DcpS; assay type: biochemical, C. elegans; settings: condition (2): 20 °C, pH 7.6, 15 μM substrate; for Hydrolysis by DcpS (HPLC, Figure 3): 0.02 μM DcpS
T1 sequence (G5EFS4 1-311): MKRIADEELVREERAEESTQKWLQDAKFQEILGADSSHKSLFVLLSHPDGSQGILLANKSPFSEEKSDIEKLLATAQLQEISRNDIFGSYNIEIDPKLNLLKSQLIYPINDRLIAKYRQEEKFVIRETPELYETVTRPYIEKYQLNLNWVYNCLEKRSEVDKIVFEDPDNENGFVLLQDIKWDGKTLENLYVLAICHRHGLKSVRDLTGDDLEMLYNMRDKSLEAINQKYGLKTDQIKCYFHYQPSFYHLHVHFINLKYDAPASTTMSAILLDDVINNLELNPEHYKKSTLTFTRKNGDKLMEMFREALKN
Method in brief: as §1

[4] = target: T2, HsDcpS (Homo sapiens, UniProt Q96C86); assay: as above; assay type: biochemical; settings: for Hydrolysis by DcpS (HPLC, Figure 3): 60 min or 24 h
T2 sequence (Q96C86 1-337): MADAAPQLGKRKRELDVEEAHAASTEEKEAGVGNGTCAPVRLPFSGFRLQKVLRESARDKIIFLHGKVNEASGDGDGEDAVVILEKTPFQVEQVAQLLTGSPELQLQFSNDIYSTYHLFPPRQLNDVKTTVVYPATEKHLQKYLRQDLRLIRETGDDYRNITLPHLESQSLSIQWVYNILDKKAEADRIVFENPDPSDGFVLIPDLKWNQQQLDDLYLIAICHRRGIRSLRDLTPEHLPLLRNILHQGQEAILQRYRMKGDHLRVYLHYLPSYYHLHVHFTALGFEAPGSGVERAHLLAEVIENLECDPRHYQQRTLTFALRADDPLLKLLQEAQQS
Method in brief: as §1

[5] = target: recombinant CeDcpS; settings: substrate m^7GpppBODIPY; cited from earlier work
[6] = condition (2): 20 °C, pH 7.6, 15 μM substrate, 0.02 μM DcpS

ScDcpS, sequence (Q06151 whole entry): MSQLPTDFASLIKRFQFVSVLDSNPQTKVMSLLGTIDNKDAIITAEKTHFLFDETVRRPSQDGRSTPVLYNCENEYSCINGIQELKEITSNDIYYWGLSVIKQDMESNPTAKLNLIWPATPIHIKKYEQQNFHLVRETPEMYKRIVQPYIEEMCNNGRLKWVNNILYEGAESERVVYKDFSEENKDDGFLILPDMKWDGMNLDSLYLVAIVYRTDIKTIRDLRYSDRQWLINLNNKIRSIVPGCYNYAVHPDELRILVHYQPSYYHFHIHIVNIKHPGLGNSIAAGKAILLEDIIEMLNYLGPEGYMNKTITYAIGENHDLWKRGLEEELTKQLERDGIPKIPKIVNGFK

| SMILES | Hydrolysis by DcpS (HPLC) [1] | Hydrolysis by DcpS (HPLC) ([2]; 0.2 μM DcpS, up to 24 h) | Hydrolysis by DcpS (HPLC) ([3]; 0.2 μM DcpS, up to 24 h) | Hydrolysis by DcpS (HPLC) ([4]; condition (2): 20 °C, pH 7.6, 15 μM substrate, 0.2 μM DcpS, up to 24 h) | Hydrolysis by DcpS (HPLC, Figure 3) [2] | Hydrolysis by DcpS (HPLC, Figure 3) [3] | Ki [5] | Hydrolysis by DcpS (HPLC, Figure 3) [4, 6] | Rate of degradation by HsDcpS, fold slower than by AsDcpS and CeDcpS ([4]; condition (2), 0.02 μM DcpS, Figure 3) |
| --- | --- | --- | --- | --- | --- | --- | --- | --- | --- |
| C[n+]1cn([C@@H]2O[C@H](COP(=O)(O)OP(=O)(O)OP(=O)(O)OC[C@H]3O[C@@H](n4c[n+](C)c5c(=O)[nH]c(N)nc54)[C@H](O)[C@@H]3O)[C@@H](O)[C@H]2O)c2nc(N)[nH]c(=O)c21 [m^7Gpppm^7G] | significantly slower than that of m^7GpppG | significantly slower than that of m^7GpppG | significantly slower than that of m^7GpppG | significantly slower than that of m^7GpppG |  |  |  |  |  |
| CN(C)c1nc2c(c(=O)[nH]1)[n+](C)cn2[C@@H]1O[C@H](COP(=O)(O)OP(=O)(O)OP(=O)(O)OC[C@H]2O[C@@H](n3cnc4c(=O)[nH]c(N)nc43)[C@H](O)[C@@H]2O)[C@@H](O)[C@H]1O [m3^2,2,7GpppG] |  |  |  |  | readily hydrolyze | readily hydrolyze | 28 µM | not observed |  |
| Nc1nc2c(ncn2[C@@H]2O[C@H](COP(=O)(O)OP(=O)(O)OP(=O)(O)OC[C@H]3O[C@@H](n4cnc5c(=O)[nH]c(N)nc54)[C@H](O)[C@@H]3O)[C@@H](O)[C@H]2O)c(=O)[nH]1 [GpppG] |  |  |  |  | does not occur | much slower as compared to m^7GpppG |  | does not occur |  |
| Cn1c[n+]([C@@H]2O[C@H](COP(=O)([O-])OP(=O)(O)OP(=O)(O)O)[C@@H](O)[C@H]2O)c2nc(N)[nH]c(=O)c21 [m^7GTP] |  |  |  |  | efficiently hydrolyzed | efficiently hydrolyzed |  | efficiently hydrolyzed | 2 fold |
| CN(C)c1nc2c(c(=O)[nH]1)[n+](C)cn2[C@@H]1O[C@H](COP(=O)(O)OP(=O)(O)OP(=O)(O)O)[C@@H](O)[C@H]1O [m3^2,2,7GTP] |  |  |  |  | have activity | have activity |  |  |  |
